High-throughput results as filed in PubChem.
RGS4 pot = potentiators or activators of RGS4 | HEK293 M3R/inducible RGS4, carbachol calcium flux Fluo4; hits give low values | B-score at 10 µM | 310,000 tested, 0.92% active | AID 463111;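 active means B-score of the integrated calcium signal more than 4 SD below the library mean, with starting fluorescence not abnormally high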;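 further: negative B-score means reduced calcium response which marks RGS4 activation or potentiation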
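System: HEK293 FlpIn-TREx cells, stable M3R, doxycycline-inducible RGS4. Timing: overnight RGS4 induction, 30 min dye load 37 °C, 20 min compound RT. Also added: carbachol, ECmax concentration. Measured by: Fluo4 fluorescence kinetic imaging of calcium. Evaluation: integrated calcium ratio converted to B score.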
MrgX1 PAM = human MrgX1 positive allosteric modulation, primary screen. Q96LB2. MrgX1-HEK293, Fluo-4 calcium flux, FDSS; hits give high values. B-score at 10 µM. 310,000 tested, 0.63% active. AID 588675;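 active means plate-corrected calcium response at least 3 library SD above typical, normal starting fluorescence, not activating the receptor alone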;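 further: compound read alongside a low EC10 to EC30 dose of BAM8-22 agonist; peak minus trough fluorescence over baseline measured at the second addition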
Target sequence (Q96LB2 whole entry, looked up): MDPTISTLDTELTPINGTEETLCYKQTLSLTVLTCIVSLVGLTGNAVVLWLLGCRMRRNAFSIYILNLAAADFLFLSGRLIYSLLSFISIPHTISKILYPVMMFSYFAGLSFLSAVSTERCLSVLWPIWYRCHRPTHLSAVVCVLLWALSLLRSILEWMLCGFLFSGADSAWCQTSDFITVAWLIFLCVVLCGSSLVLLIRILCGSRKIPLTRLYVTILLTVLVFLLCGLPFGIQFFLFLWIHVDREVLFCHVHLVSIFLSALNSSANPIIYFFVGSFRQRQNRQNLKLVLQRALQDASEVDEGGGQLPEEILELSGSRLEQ
RGS4 block = inhibitors of human RGS4. 310,000 tested, 0.45% active. AID 463165. HEK293 M3R/RGS4 inducible, Fluo-4 calcium flux; hits give high values; triggered by carbachol at its EC20. B-score at 10 µM;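 active means B-score, a plate-corrected calcium signal, over three deviations above library mean, with baseline fluorescence within five deviations of library mean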;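 further: RGS4 expression induced by doxycycline in cells with stable M3 receptor; B-score is computed from the integrated fluorescence ratio over baseline after carbachol; higher B-score means a larger calcium signal and so more RGS4 inhibition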
Target sequence (P49798 whole entry, looked up): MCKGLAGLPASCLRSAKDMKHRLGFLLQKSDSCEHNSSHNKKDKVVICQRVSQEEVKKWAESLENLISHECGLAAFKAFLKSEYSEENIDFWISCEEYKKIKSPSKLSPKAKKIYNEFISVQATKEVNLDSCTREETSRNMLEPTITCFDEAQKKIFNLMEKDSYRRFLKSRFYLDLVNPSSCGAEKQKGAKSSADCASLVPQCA
MrgX1 antag = blocks BAM8-22 activation of human MrgX1 receptor; MRGX1-HEK293 calcium flux, Fluo-4, BAM8-22 antagonism; hits give low values; B-score at 10 µM; 310,000 tested, 1.3% active;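 active means calcium-response B-score plate-corrected more than 3 library SD below zero, starting fluorescence within 5 deviations, no agonist response on first addition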;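 further: peak minus trough fluorescence over baseline after final BAM8-22 challenge near maximal dose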
MrgX1 ag = human MrgX1 receptor agonism, primary screen; Q96LB2; MrgX1-HEK293 cells, Fluo-4 calcium fluorescence, agonist mode; hits give high values; B-score at 10 µM; 310,000 tested, 0.44% active; AID 588627;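 active means calcium response B-score plate-corrected fluorescence ratio at least 3 library SD, with starting fluorescence B-score inside 5 SD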
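System – MrgX1-expressing HEK293 cells · Incubation – cells plated overnight, dye loaded 0.5 h 37 °C, 0.5 h room temperature · Technique – kinetic Fluo-4 NW fluorescence of intracellular calcium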
MrgX1 PAM conf = human MrgX1 positive allosteric modulation, re-confirmation. shares compounds with MrgX1 PAM. MrgX1-HEK293, Fluo-4 calcium fluorescence, FDSS. activation (ratio percentage), % at 10 µM. 1,200 tested, 13% active;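 active means ratio at least 3 SD above the weak peptide control, stable starting fluorescence, no direct agonism earlier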;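 further: compound followed by low BAM8-22 agonist challenge near EC20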
MrgX1 ant reconf = confirmation of human MrgX1 receptor antagonists. AID 602420. 2,300 tested, 19% active. shares compounds with MrgX1 antag. remaining BAM8-22 calcium response % of control (hits give low values), % at 10 µM. MrgX1-HEK293, BAM8-22 calcium flux, Fluo-4; hits give low values;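 active means remaining agonist calcium response no higher than 100% minus 3 SD of agonist-only control wells, with starting fluorescence near control levels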;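 further: agonist BAM8-22 given at a near maximal EC90 to ECmax level; peak minus minimum fluorescence divided by baseline after agonist addition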
HEK293 Ca flux = MrgX1 antagonist counter-screen hit in parental HEK293 cells; AID 624111; shares compounds with MrgX1 antag; Fluo-4 calcium fluorescence, FDSS; fluorescence ratio F(max-min)/F0 at 10 µM; 4,000 tested, 2% active;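 active means duplicate-averaged calcium fluorescence ratio at least three times the standard deviation of buffer wells, a nonspecific response in parental cells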
HEK293 Ca counter = activity in parental HEK293 cells without MrgX1. shares compounds with MrgX1 antag. parental HEK293 calcium flux, Fluo-4 fluorescence ratio; hits give high values. fluorescence ratio F(max-min)/F0 at 10 µM. 4,000 tested, 0.4% active. AID 624114;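 active means calcium fluorescence ratio, averaged over duplicates, at least 3 SD of the buffer-well ratio, meaning a nonspecific response in receptor-free cells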;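 further: untransfected parental HEK293 lacking MrgX1 used as counterscreen for MrgX1 allosteric activators; fluorescence change taken during the second addition on a kinetic imager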
HEK293 Ca cntr2 = activity in parental HEK293 cells lacking MrgX1 receptor; shares compounds with MrgX1 antag; Fluo-4 calcium fluorescence (FDSS); hits give high values; AID 624115; fluorescence ratio F(max-min)/F0 at 10 µM; 4,000 tested, 8.7% active;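 active means calcium fluorescence ratio at least three times the spread of buffer wells, meaning a non-specific response in parental cells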
Starred values were filed as active, the others as inactive; i = inactive; / = not tested or not shown; ! = not confirmed by another sample. Rows were chosen to be rich in hits. Some 3.5% of all compounds tested hit in one or more screens of this group.

SMILES	RGS4 pot	MrgX1 PAM	RGS4 block	MrgX1 antag	MrgX1 ag	MrgX1 PAM conf	MrgX1 ant reconf	HEK293 Ca flux	HEK293 Ca counter	HEK293 Ca cntr2
CN1CCN(c2nc(N)c(Br)c(Cl)n2)CC1	i	i	i	i	i	/	/	/	/	/
CC(C)CCn1c(=O)c(C(=O)NCc2ccc3c(c2)OCO3)c(O)c2ccccc21	i	i	i	-7.7*	i	/	i	i	i	i
Cc1cc([N+](=O)[O-])c(Cl)cc1NC(=O)C(C)C	i	i	i	i	i	/	/	/	/	/
FC(F)(F)c1cccc(-n2nnnc2C2(N3CCOCC3)CCCCC2)c1	i	i	i	-5.1*	i	/	i	i	i	i
COc1ccc(C(=O)NC(=S)N2C[C@H]3C[C@H](C2)c2cccc(=O)n2C3)cc1	i	i	i	i	i	/	/	/	/	/
O=c1[nH]c(=S)n(C2CCCCC2)c(O)c1/C=N/N1CCOCC1	i	i	i	i	i	/	/	/	/	/
CCOC(=O)C1=C(N)Oc2ccccc2C12C(=O)N(CC(=O)OC)C(CC(=O)OC)=C2C(=O)OC (stereo unspecified)	i	i	i	i	i	/	/	/	/	/
COc1ccc(C(=O)c2nc3ccccc3n2C(C)C)cc1	i	6.5*	i	i	i	i	/	i	i	i
CC(C)(C)c1ccc(O)c(CN2CCN(c3ccccc3)CC2)c1	i	i	i	-9.3*	i	/	i	i	i	i
NC(CC(=O)O)C1CCCCC1 (stereo unspecified)	i	i	i	-7*	i	/	i	i	i	i
COc1ccccc1C1CC2CCC(C1OC(C)=O)N2Cc1ccccc1 (stereo unspecified)	i	i	i	i	i	/	/	/	/	/
COc1c(C=C2C(=O)NC(=O)NC2=O)c(CCN(C)C(=O)c2ccccc2)cc2c1OCO2	i	i	i	i	i	/	/	/	/	/
COC(=O)C1=C(c2cc3ccccc3o2)C[C@@H]2CC[C@H]1N2C(=O)NCc1ccc(F)cc1	i	7.9*	i	i	i	i	/	i	i	i
CN1CCN(c2cccc3c2C(=O)c2ccccc2C3=O)CC1	i	/	i	/	/	/	/	/	/	/
CCc1cc(=O)[nH]c(SCCCF)n1	i	i	i	i	i	/	/	/	/	/
Cc1cc(C=C2C(=O)NC(=S)NC2=O)c(C)n1C1CCCC1	i	i	i	i	i	/	/	/	/	/
CCc1ccc(-n2c(O)c(/C=N/N3CCCCC3c3cccnc3)c(=O)[nH]c2=O)cc1 (stereo unspecified)	i	i	i	-11*	i	/	i	i	i	i
NCC(O)c1cc(O)c(O)cc1F (stereo unspecified)	/	6.5*	/	i	i	i	/	i	i	i
O=C1/C(=C\c2cc3c(cc2Cl)OCO3)N2CCC1CC2	i	i	i	i	i	/	/	/	/	/
O=C(c1ccc(F)c([N+](=O)[O-])c1)N1CC2CC(C1)c1cccc(=O)n1C2 (stereo unspecified)	i	i	i	i	i	/	/	/	/	/
O=C1CC(c2cccnc2)=NN1c1ccc(Cl)cc1Cl	i	i	i	i	i	/	/	/	/	/
COc1ccc(OC)c(N2C(=O)/C(=C/c3ccco3)C(=O)NC2=S)c1	i	i	i	i	i	/	/	/	/	/
CCCCCn1c(=O)c(C(=O)Nc2cccc(C)c2)c(O)c2ccccc21	i	i	i	-5.2*	i	/	i	0.79*	i	i
CCN(CC(=O)Nc1ccc(C#N)c(Cl)c1)CC(=O)NC(C)(C)C	i	i	i	i	i	/	/	/	/	/
Cc1ccc(-n2c(C)nc3ccccc3c2=O)cc1C	i	7.7*	i	i	i	13%*	/	i	i	i
SMILES	RGS4 pot	MrgX1 PAM	RGS4 block	MrgX1 antag	MrgX1 ag	MrgX1 PAM conf	MrgX1 ant reconf	HEK293 Ca flux	HEK293 Ca counter	HEK293 Ca cntr2
CCCCn1c(=O)c(C(=O)NCCc2ccccc2)c(O)c2ccccc21	i	8.1*	i	i	i	i	/	i	i	i
CCOC(=O)C1=C(N)Oc2cc(C)oc(=O)c2C12C(=O)N1c3c(cccc32)C(C)=CC1(C)C (stereo unspecified)	i	9.2*	i	i	i	i	/	i	i	87*
CCOC(=O)C(O)(c1ccc(NC(=S)NC(=O)c2ccc(Cl)cc2Cl)c(C)c1)C(F)(F)F (stereo unspecified)	i	i	i	-4.7*	i	/	i	i	i	i
C=CCN1C(=O)NC(=O)C(Cc2ccc(OC)c(OC)c2)C1=O (stereo unspecified)	i	i	i	-4.8*	i	/	i	i	i	i
OC(CN1CCC(c2c[nH]c3ccccc23)CC1)C(F)(F)F (stereo unspecified)	i	i	i	i	i	/	/	/	/	/
Cc1cc(OC(C)C(=O)NCC(O)c2ccccc2)c2c3c(c(=O)oc2c1)CCCC3 (stereo unspecified)	i	i	i	i	i	/	/	/	/	/
CCCCn1c(=O)c(C(=O)NC(C)c2ccccc2)c(O)c2ccccc21 (stereo unspecified)	i	9.1*	i	i	i	i	/	i	50*	i
O=S(=O)(c1ccc(F)cc1)N1CCCCC1c1cccnc1 (stereo unspecified)	i	i	i	i	i	/	/	/	/	/
COc1nc2ccccc2c(=O)n1-c1ccc(C)cc1	i	18*	i	i	i	i	/	i	i	i
COc1cc(C)cc2oc(=O)c(CC(=O)N3C[C@H]4C[C@@H](C3)c3cccc(=O)n3C4)c(C)c12	i	i	i	i	i	/	/	/	/	/
CCCCOc1nc2ccccc2c(=O)n1-c1ccccc1	i	9.2*	i	i	i	i	/	i	i	48*
Cc1cc(O)c2c(c1)C(=O)C13C(=C2O)C(=O)[C@H]2[C@@H](O)[C@@H]1[C@H]1[C@H](O)[C@@H]3C(=O)C3=C(O)c4c(O)cc(C)cc4C(=O)C312 (stereo partly specified)	/	i	/	i	i	/	/	/	/	/
C[CH2][Hg][S]c1ccccc1C(=O)O	/	6.5*	/	i	i	i	/	i	i	i
CCN1C[C@]2(CO)CC[C@H](OC)[C@@]34C5C[C@H]6[C@H](OC)C5[C@](O)(C[C@H]6OC)[C@@](O)(C(OC)C23)[C@@H]14 (stereo partly specified)	i	i	i	-4.6*	i	/	i	i	i	i
